ChEMBL document CHEMBL5724801, “EUbOPEN Chemogenomics Library - Multiplex” (2024)
“And” between values parts separate entries of the source, which are not always exact repeats. Equal values may be shown once.

Test system: Fibroblast
Assay: Multiplex assay against human fibroblast
Type: toxicity, cell-based
How it was run: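 With compound added, live cells were imaged on a CQ1 microscope at 37°C and 5% CO2; staining with Hoechst33342, BioTracker Green Microtubule Cytoskeleton Dye, MitoTracker Red and Annexin V Alexa Fluor 680 had been done at seeding. The CellPathfinder machine-learning gating scheme split cells into Hoechst high-intensity objects or normal cells, normal cells into healthy, pyknosed or fragmented nuclei, and pyknosed cells into mitotic or apoptotic. The tubulin, mitochondrial-mass and membrane-permeability phenotypes are per cents of healthy-nucleus cells.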

[1] = 12 h, 1 µM, compound concentration 1 uM
[2] = 12 h, 10 µM, compound concentration 10 uM
[3] = 24 h, 1 µM, compound concentration 1 uM
[4] = 24 h, 10 µM, compound concentration 10 uM
[5] = 48 h, 1 µM, compound concentration 1 uM
[6] = 48 h, 10 µM, compound concentration 10 uM

CN1CCN2c3ccccc3Cc3ccccc3C2C1.Cl (stereo not drawn) [MIANSERIN HYDROCHLORIDE] was tested, and the “Population Apoptotic (%)” value [1] was 55% and 38%, the “Population Fragmented Nuclei (%)” value [1] was 28% and 27% and the “Population Healthy Nuclei (%)” value [1] was 56% and 50%. The “Population Hoechst High Intensity Objects (%)” value [1] was 2% and 4%, the “Population Mitochondria Different-Phenotype (%)” value [1] was 0% and 5% and the “Population Mitotic Cells (%)” value [1] was 45% and 61%. The “Population Normal (%)” value [1] was 97% and 95%, the “Population Pyknosed Nuclei (%)” value [1] was 14% and 22% and the “Population Tubulin-Different-Phenotype (%)” value [1] was 31% and 56%. The “Total Cell Count” value [1] was 138 and 119, the “Population Apoptotic (%)” value [2] was 55% and 33% and the “Population Fragmented Nuclei (%)” value [2] was 15% and 24%. The “Population Healthy Nuclei (%)” value [2] was 68% and 48%, the “Population Hoechst High Intensity Objects (%)” value [2] was 5% and 6% and the “Population Membrane Permeable-Phenotype (%)” value [2] was 1% and 3%. The “Population Mitochondria Different-Phenotype (%)” value [2] was 3% and 7%, the “Population Mitotic Cells (%)” value [2] was 44% and 66% and the “Population Normal (%)” value [2] was 94% and 93%. The “Population Pyknosed Nuclei (%)” value [2] was 15% and 27%, the “Population Tubulin-Different-Phenotype (%)” value [2] was 14% and 40% and the “Total Cell Count” value [2] was 126 and 116. The “Population Apoptotic (%)” value [3] was 52% and 36%, the “Population Fragmented Nuclei (%)” value [3] was 32% and 30% and the “Population Healthy Nuclei (%)” value [3] was 55% and 50%. The “Population Hoechst High Intensity Objects (%)” value [3] was 2% and 3%, the “Population Membrane Permeable-Phenotype (%)” value [3] was 0% and 6% and the “Population Mitochondria Different-Phenotype (%)” value [3] was 2% and 1%. For the same compound, the “Population Mitotic Cells (%)” value [3] was 47% and 63%, the “Population Normal (%)” value [3] was 97% and 96% and the “Population Pyknosed Nuclei (%)” value [3] was 12% and 19%. The “Population Tubulin-Different-Phenotype (%)” value [3] was 29% and 53%, the “Total Cell Count” value [3] was 143 and 119 and the “Population Apoptotic (%)” value [4] was 61% and 48%. The “Population Fragmented Nuclei (%)” value [4] was 14% and 31%, the “Population Healthy Nuclei (%)” value [4] was 73% and 47% and the “Population Hoechst High Intensity Objects (%)” value [4] was 5% and 4%. For the same compound, the “Population Membrane Permeable-Phenotype (%)” value [4] was 0% and 10%, the “Population Mitochondria Different-Phenotype (%)” value [4] was 1% and 5% and the “Population Mitotic Cells (%)” value [4] was 38% and 52%. For the same compound, the “Population Normal (%)” value [4] was 95%, the “Population Pyknosed Nuclei (%)” value [4] was 11% and 20% and the “Total Cell Count” value [4] was 120 and 127. For the same compound, the “Population Apoptotic (%)” value [5] was 78% and 46%, the “Population Fragmented Nuclei (%)” value [5] was 35% and 36% and the “Population Healthy Nuclei (%)” value [5] was 55% and 51%. For the same compound, the “Population Hoechst High Intensity Objects (%)” value [5] was 2% and 3%, the “Population Membrane Permeable-Phenotype (%)” value [5] was 0% and 3% and the “Population Mitochondria Different-Phenotype (%)” value [5] was 2% and 10%. The “Population Mitotic Cells (%)” value [5] was 21% and 53%, the “Population Normal (%)” value [5] was 97% and 96% and the “Population Pyknosed Nuclei (%)” value [5] was 9% and 11%. The “Population Tubulin-Different-Phenotype (%)” value [5] was 35% and 50%, the “Total Cell Count” value [5] was 151 and 116 and the “Population Apoptotic (%)” value [6] was 57% and 38%. For the same compound, the “Population Fragmented Nuclei (%)” value [6] was 15% and 29%, the “Population Healthy Nuclei (%)” value [6] was 71% and 55% and the “Population Hoechst High Intensity Objects (%)” value [6] was 5% and 3%. For the same compound, the “Population Membrane Permeable-Phenotype (%)” value [6] was 0% and 10%, the “Population Mitochondria Different-Phenotype (%)” value [6] was 2% and 1% and the “Population Mitotic Cells (%)” value [6] was 42% and 61%. The “Population Normal (%)” value [6] was 94% and 96%, the “Population Pyknosed Nuclei (%)” value [6] was 12% and 14% and the “Population Tubulin-Different-Phenotype (%)” value [6] was 16% and 37%. For the same compound, the “Total Cell Count” value [6] was 115 and 125.
CC(=O)NCCc1c(Cc2ccccc2)[nH]c2ccccc12 [LUZINDOLE] was tested, and the “Population Apoptotic (%)” value [1] was 41% and 40%, the “Population Fragmented Nuclei (%)” value [1] was 15% and 25% and the “Population Healthy Nuclei (%)” value [1] was 65% and 39%. For the same compound, the “Population Hoechst High Intensity Objects (%)” value [1] was 1% and 4%, the “Population Membrane Permeable-Phenotype (%)” value [1] was 2% and 9% and the “Population Mitochondria Different-Phenotype (%)” value [1] was 7% and 11%. For the same compound, the “Population Mitotic Cells (%)” value [1] was 58% and 59%, the “Population Normal (%)” value [1] was 98% and 95% and the “Population Pyknosed Nuclei (%)” value [1] was 18% and 34%. The “Population Tubulin-Different-Phenotype (%)” value [1] was 30% and 50%, the “Total Cell Count” value [1] was 129 and 134 and the “Population Apoptotic (%)” value [2] was 19% and 21%. The “Population Fragmented Nuclei (%)” value [2] was 15% and 26%, the “Population Healthy Nuclei (%)” value [2] was 69% and 59% and the “Population Hoechst High Intensity Objects (%)” value [2] was 2%. For the same compound, the “Population Mitochondria Different-Phenotype (%)” value [2] was 7% and 4%, the “Population Mitotic Cells (%)” value [2] was 80% and 78% and the “Population Normal (%)” value [2] was 97%. The “Population Pyknosed Nuclei (%)” value [2] was 15% and 13%, the “Population Tubulin-Different-Phenotype (%)” value [2] was 42% and 32% and the “Total Cell Count” value [2] was 140 and 105. The “Population Apoptotic (%)” value [3] was 54% and 45%, the “Population Fragmented Nuclei (%)” value [3] was 21% and 25% and the “Population Healthy Nuclei (%)” value [3] was 61% and 47%. For the same compound, the “Population Hoechst High Intensity Objects (%)” value [3] was 0% and 5%, the “Population Membrane Permeable-Phenotype (%)” value [3] was 0% and 8% and the “Population Mitochondria Different-Phenotype (%)” value [3] was 3% and 8%. The “Population Mitotic Cells (%)” value [3] was 45% and 54%, the “Population Normal (%)” value [3] was 99% and 94% and the “Population Pyknosed Nuclei (%)” value [3] was 16% and 26%. For the same compound, the “Total Cell Count” value [3] was 134 and 137, the “Population Apoptotic (%)” value [4] was 47% and 23% and the “Population Fragmented Nuclei (%)” value [4] was 15% and 27%. For the same compound, the “Population Healthy Nuclei (%)” value [4] was 67% and 59%, the “Population Hoechst High Intensity Objects (%)” value [4] was 2% and 3% and the “Population Membrane Permeable-Phenotype (%)” value [4] was 1% and 5%. The “Population Mitochondria Different-Phenotype (%)” value [4] was 5% and 3%, the “Population Mitotic Cells (%)” value [4] was 52% and 76% and the “Population Normal (%)” value [4] was 97% and 96%. The “Population Pyknosed Nuclei (%)” value [4] was 17% and 12%, the “Population Tubulin-Different-Phenotype (%)” value [4] was 29% and 33% and the “Total Cell Count” value [4] was 138 and 105. For the same compound, the “Population Apoptotic (%)” value [5] was 75% and 39%, the “Population Fragmented Nuclei (%)” value [5] was 15% and 27% and the “Population Healthy Nuclei (%)” value [5] was 72% and 55%. For the same compound, the “Population Hoechst High Intensity Objects (%)” value [5] was 5% and 8%, the “Population Membrane Permeable-Phenotype (%)” value [5] was 2% and 9% and the “Population Mitochondria Different-Phenotype (%)” value [5] was 3% and 5%. For the same compound, the “Population Mitotic Cells (%)” value [5] was 25% and 60%, the “Population Normal (%)” value [5] was 94% and 91% and the “Population Pyknosed Nuclei (%)” value [5] was 12% and 16%. For the same compound, the “Population Tubulin-Different-Phenotype (%)” value [5] was 24% and 46%, the “Total Cell Count” value [5] was 134 and 149 and the “Population Apoptotic (%)” value [6] was 80% and 54%. For the same compound, the “Population Fragmented Nuclei (%)” value [6] was 19% and 34%, the “Population Healthy Nuclei (%)” value [6] was 70% and 54% and the “Population Hoechst High Intensity Objects (%)” value [6] was 3% and 4%. For the same compound, the “Population Membrane Permeable-Phenotype (%)” value [6] was 0% and 3%, the “Population Mitochondria Different-Phenotype (%)” value [6] was 3% and the “Population Mitotic Cells (%)” value [6] was 20% and 45%. The “Population Normal (%)” value [6] was 96% and 95%, the “Population Pyknosed Nuclei (%)” value [6] was 10% and the “Population Tubulin-Different-Phenotype (%)” value [6] was 34% and 50%. For the same compound, the “Total Cell Count” value [6] was 147 and 111.
